Reference: ChEMBL document CHEMBL1141726, “bis-Pyridinium cyclophanes: novel ligands with high affinity for the blood-brain barrier choline transporter” (Bioorg Med Chem Lett, 2008)

assay: Binding affinity to blood-brain barrier choline transporter in rat brain assessed as inhibition of [3H]choline uptake; assay type: tissue-based
Outline: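 In situ rat brain perfusion (Allen and Smith modification); inhibition of [3H]choline uptake into brain measured. Ki taken as analogue concentration inhibiting 50% of [3H]-choline uptake, calculated from a single inhibitor concentration. Ki values compared by ANOVA with Bonferroni's multiple comparisons test.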

Structure (SMILES) | Ki [µM]
c1ccc2c[n+](CCCCCCCCCCCC[n+]3ccc4ccccc4c3)ccc2c1 | 22
c1ccc2c[n+](CCCCCCCCCC[n+]3ccc4ccccc4c3)ccc2c1 | 9.5
CCCCCCCC[n+]1cccc([C@@H]2CCCN2C)c1 | 49
c1ccc2c[n+](CCCCCC[n+]3ccc4ccccc4c3)ccc2c1 | 29
C1#Cc2ccc[n+](c2)CCCCCCCC[n+]2cccc(c2)C#CCCCCCC1 | 0.8
C1#Cc2ccc[n+](c2)CCCCCCCCC[n+]2cccc(c2)C#CCCCCCC1 | 33.8
C1#Cc2ccc[n+](c2)CCCC[n+]2cccc(c2)C#CCCCCCC1 | 15.2
C1#Cc2ccc[n+](c2)CCCCCCC[n+]2cccc(c2)C#CCCCCCC1 | 1.4
Cc1ccc[n+](CCCCCCCCCCCC[n+]2cccc(C)c2)c1 | 36
C[N+](C)(C)CCO [CHOLINE] | 41
